Test results as given in PMC8865217 (Journal of natural products, 2021).
≈ marks a conversion by molar mass, not a printed value.

Assays:
[1] = target: Mycobacterial ClpC1 FL (full-length protein) (Mycobacterium tuberculosis, UniProt P9WPC9); test: Binding affinity to full-length ClpC1 by surface plasmon resonance; conditions: SPR, KD = kd/ka, 1:1 Langmuir model
Summary of the method: (§1)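 Association (ka) and dissociation (kd) rate constants came from a global fit of double-referenced SPR data to a 1:1 Langmuir model, and KD was calculated as kd/ka. The same procedure was used for the mycobacterial ClpC1 N-terminal domain and for the full-length protein.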

[2] = target: Mycobacterial ClpC1-NTD (caseinolytic protein C1 N-terminal domain) (Mycobacterium tuberculosis, UniProt P9WPC9); test: Binding affinity to ClpC1-NTD by surface plasmon resonance; conditions: SPR, KD = kd/ka, 1:1 Langmuir model
Chain of Mycobacterial ClpC1-NTD (caseinolytic protein C1 N-terminal domain) (P9WPC9 2-144): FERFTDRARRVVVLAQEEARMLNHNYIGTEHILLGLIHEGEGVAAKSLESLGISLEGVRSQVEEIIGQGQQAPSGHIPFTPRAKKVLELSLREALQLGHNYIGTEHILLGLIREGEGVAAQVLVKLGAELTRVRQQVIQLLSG
Summary of the method: as §1

[3] = Interconversion; assay type: physicochemical; conditions: for Relative stability among diastereomers/epimers: hemiaminal equilibrium
[4] = test system: M. tuberculosis; conditions: previous study; cited from earlier work
[5] = test system: M. tuberculosis; test: MIC against M. tuberculosis, microplate Alamar Blue assay; assay type: cell-based; conditions: Mycobacterium tuberculosis, read-out: MIC value (anti-Mtb)

Chain of Mycobacterial ClpC1 FL (full-length protein) (P9WPC9 whole entry, the tested form may be a part): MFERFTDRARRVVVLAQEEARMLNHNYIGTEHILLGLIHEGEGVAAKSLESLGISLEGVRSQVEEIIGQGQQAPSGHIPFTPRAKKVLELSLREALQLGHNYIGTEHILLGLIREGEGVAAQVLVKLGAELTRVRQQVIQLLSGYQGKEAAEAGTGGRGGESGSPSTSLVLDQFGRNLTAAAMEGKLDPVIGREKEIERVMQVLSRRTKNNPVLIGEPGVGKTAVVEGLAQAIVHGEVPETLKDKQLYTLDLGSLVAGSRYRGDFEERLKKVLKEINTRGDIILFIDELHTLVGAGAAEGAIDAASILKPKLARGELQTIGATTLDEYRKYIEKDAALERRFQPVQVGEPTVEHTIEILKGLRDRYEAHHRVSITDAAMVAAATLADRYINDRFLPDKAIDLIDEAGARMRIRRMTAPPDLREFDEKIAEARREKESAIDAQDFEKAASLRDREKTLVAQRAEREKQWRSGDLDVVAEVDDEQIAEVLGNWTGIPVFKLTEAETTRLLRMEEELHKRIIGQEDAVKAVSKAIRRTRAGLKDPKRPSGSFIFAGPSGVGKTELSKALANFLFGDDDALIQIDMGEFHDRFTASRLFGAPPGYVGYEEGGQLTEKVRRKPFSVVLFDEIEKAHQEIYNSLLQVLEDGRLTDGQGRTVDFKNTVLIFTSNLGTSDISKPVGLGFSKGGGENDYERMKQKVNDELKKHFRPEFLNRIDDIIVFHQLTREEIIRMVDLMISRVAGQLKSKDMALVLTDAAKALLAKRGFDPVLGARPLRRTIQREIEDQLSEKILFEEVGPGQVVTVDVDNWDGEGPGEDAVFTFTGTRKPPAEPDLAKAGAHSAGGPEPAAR

CC=CCC1NC(=O)C(CC(C)C)N2C(=O)C(CC(C)C2OCCCC)N(C)C(=O)C(C)NC(=O)C(Cc2ccc(O)c([N+](=O)[O-])c2)NC(=O)C(CC(C)C)N(C)C(=O)C(Cc2cn(C(C)(C)C(O)CCl)c3ccccc23)NC1=O (stereo not drawn) [rufomycinSS 1]
Kd [1]: 724 nM | Kd [2]: 602 nM

C/C=C/C[C@@H]1NC(=O)[C@H](CC(C)C)N2C(=O)[C@H](C[C@@H](C)[C@H]2O)N(C)C(=O)[C@H](C)NC(=O)[C@H](Cc2ccc(O)c([N+](=O)[O-])c2)NC(=O)[C@H](CC(C)C)N(C)C(=O)[C@H](Cc2cn(C(C)(C)[C@H]3CO3)c3ccccc23)NC1=O [rufomycin 6]
Relative stability among diastereomers/epimers [3]: more stable epimer | Conversion to rufomycin 7 ([3]; slow conversion under aqueous conditions): ~ 5%

C/C=C/C[C@@H]1NC(=O)[C@H](CC(C)C)N2C(=O)[C@H](C[C@H](C)[C@H]2O)N(C)C(=O)[C@H](C)NC(=O)[C@H](Cc2ccc(O)c([N+](=O)[O-])c2)NC(=O)[C@H](CC(C)C)N(C)C(=O)[C@H](Cc2cn(C(C)(C)[C@H]3CO3)c3ccccc23)NC1=O [rufomycin 4]
MIC value (anti-Mtb) [4]: ~ 0.020 μM

C/C=C/C[C@@H]1NC(=O)[C@H](CC(C)C)N2C(=O)[C@H](C[C@@H](C)[C@H]2OCCCC)N(C)C(=O)[C@H](C)NC(=O)[C@H](Cc2ccc(O)c([N+](=O)[O-])c2)NC(=O)[C@H](CC(C)C)N(C)C(=O)[C@H](Cc2cn(C(C)(C)C(O)CCl)c3ccccc23)NC1=O (stereo partly drawn) [rufomycinSS 3]
Kd [1]: 171 nM | Kd [2]: 211 nM | MIC [5]: 4.3 µM (≈ 4.88 µg/mL)

C/C=C/C[C@@H]1NC(=O)[C@H](CC(C)C)N2C(=O)[C@H](C[C@@H](C)[C@@H]2O)N(C)C(=O)[C@H](C)NC(=O)[C@H](Cc2ccc(O)c([N+](=O)[O-])c2)NC(=O)[C@H](CC(C)C)N(C)C(=O)[C@H](Cc2cn(C(C)(C)[C@H]3CO3)c3ccccc23)NC1=O [rufomycin 7]
Relative stability among diastereomers/epimers [3]: most unstable diastereomer | Epimerization to rufomycin 6 ([3]; quickly, during concentration): ~ 50%

CC=CCC1NC(=O)C(CC(C)C)N2C(=O)C(CC(C)C2OCCCC)N(C)C(=O)C(C)NC(=O)C(Cc2ccc(O)c([N+](=O)[O-])c2)NC(=O)C(CC(C)C)N(C)C(=O)C(Cc2cn(C(C)(C)C(O)CCl)c3ccccc23)NC1=O (stereo not drawn) [rufomycinSS 2]
Kd [1]: 29 nM | Kd [2]: 27 nM
